In the library only some 5.1% were active in any assay of this set; here they are far more common.
M1 antagonist – blocks the rat M1 muscarinic receptor response to acetylcholine | P08482 | CHO-M1 cells, Fluo-4 calcium, ACh EC80 antagonist mode; hits give low values | B-score at 10 µM | 64,000 compounds, 3.4% hits | AID 628;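 active = calcium fluorescence response, raw or row-and-column corrected B-score, differing from the plate sample mean either way at a set confidence level, mostly lower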
E coli WT exp – E. coli BW25113 growth inhibition, expanded screen; OD600 absorbance; growth inhibition, % at 100 µM; 98,000 compounds, 0.15% hits;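 active = growth inhibition above about 50% at one test dose, limit read from the data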;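 note: growth measured after 20 h incubation at 37 °C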
tolC growth inh – blocks growth of E. coli BW25113 tolC mutant; OD615; growth inhibition, % at 10 µM (by protocol); 65,000 compounds, 2.2% hits; AID 573;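 active = growth inhibition at or above a cutoff equal to the mean over every tested compound plus 3 SD, cut at about 60% in these data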;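 note: growth measured after 20 h incubation at 37 °C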
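Doses: one dose of 10 µM final / Material: E. coli BW25113 ΔtolC::kan, tolC deletion mutant strain / Buffer or medium: LB with kanamycin 50 µg/mL / Evaluation: percent growth inhibition / Detection: optical density read at 615 nm / Incubation: 37 °C, 20 h exposure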
M1 agonist – M1 muscarinic receptor agonism; 64,000 compounds, 3% hits; B-score at 10 µM; AID 626; CHO-M1 cells, Fluo-4 calcium fluorescence, agonist mode; hits give high values;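 active = fluorescence rise, raw or as B-score row- and column-corrected plate score, outside the 99.7% band of its plate's samples, either direction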
Hsp90 block – displaces geldanamycin probe from tumor Hsp90. NCI-N417 lysate Hsp90, Cy3B-geldanamycin FP displacement. inhibition, % at 30 µM. P07900. 64,000 compounds, 0.35% hits;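 active = inhibition above 50%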;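 note: 0% = tracer plus lysate wells and 100% = tracer alone without lysate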
BAP1 inh – inhibitors of human BAP1 deubiquitinase | Q92560 | recombinant BAP1, Ub-AMC hydrolysis fluorescence kinetic; hits give low values | calls only at 20 µM | 72,000 compounds, 0.48% hits | AID 436;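 active = activity remaining at or below 50% of control, provided the compound also passes the data quality filters; inactive = the rest, including low values that fail the filters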;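 note: 100% = DMSO wells rate and 0% = substrate alone blank rate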
Target sequence (Q92560 whole entry, looked up): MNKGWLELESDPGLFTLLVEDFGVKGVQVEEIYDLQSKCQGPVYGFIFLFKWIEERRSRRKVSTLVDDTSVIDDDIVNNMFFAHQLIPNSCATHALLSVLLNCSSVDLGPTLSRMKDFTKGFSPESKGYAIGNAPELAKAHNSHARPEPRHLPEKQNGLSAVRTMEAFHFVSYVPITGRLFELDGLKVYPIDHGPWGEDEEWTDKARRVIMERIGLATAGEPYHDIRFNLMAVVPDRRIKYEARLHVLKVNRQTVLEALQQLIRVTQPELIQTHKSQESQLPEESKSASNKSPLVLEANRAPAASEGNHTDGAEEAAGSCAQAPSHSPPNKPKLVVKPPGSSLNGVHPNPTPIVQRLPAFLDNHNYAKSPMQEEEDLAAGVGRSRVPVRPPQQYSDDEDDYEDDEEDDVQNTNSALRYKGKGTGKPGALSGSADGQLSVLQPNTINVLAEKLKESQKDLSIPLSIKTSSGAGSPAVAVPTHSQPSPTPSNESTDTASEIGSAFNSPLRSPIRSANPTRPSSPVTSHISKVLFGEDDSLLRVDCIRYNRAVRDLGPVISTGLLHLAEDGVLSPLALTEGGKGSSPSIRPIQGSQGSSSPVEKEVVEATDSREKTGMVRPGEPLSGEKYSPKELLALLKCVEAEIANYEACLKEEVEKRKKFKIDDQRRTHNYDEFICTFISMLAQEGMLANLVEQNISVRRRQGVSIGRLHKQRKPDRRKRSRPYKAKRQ
M1 antag conf – confirmation of rat M1 muscarinic receptor antagonists. shares compounds with M1 antagonist. CHO-M1 cells, Fluo-4 calcium, ACh EC80 antagonism; hits give low values. calcium response (max-min fluorescence) at 10 µM. 1,700 compounds, 43% hits. AID 677;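 active = calcium response below the same-plate mean of wells given acetylcholine alone at its 80%-effect dose, minus 3 SD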;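 note: raw fluorescence intensity difference in arbitrary instrument units and not normalized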
mGluR4 antag – mGluR4 (human) activity, M1 antagonist secondary assay | fluorescence response (max-min) at 10 µM | 1,700 compounds, 0.9% hits | AID 678 | CHO-mGluR4 calcium flux, Fluo-4 fluorescence, glutamate EC80; hits give low values | shares compounds with M1 antagonist;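 active = fluorescence response below the plate's average for near-maximal glutamate wells, less 3 SD of those wells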;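 note: raw unnormalized fluorescence span taken in the window right after glutamate addition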
An asterisk follows results filed as active.

Results for CC1=C(C(=O)Nc2ccccn2)C(c2ccc3c(c2)OCO3)NC(=S)N1 (stereo not given) ?
BAP1 inh: inactive

What do the screens show for `Cc1ccc2c(c1)NC(=O)C(CC(=O)NCCN(CC(C)C)CC(C)C)O2` (stereo not given)?
M1 antagonist: -5.6*; E coli WT exp: 0; tolC growth inh: 3; M1 agonist: 0.82; Hsp90 block: -2; BAP1 inh: inactive; M1 antag conf: 305*; mGluR4 antag: 248

Results for COc1cccc2cc(-c3csc(CC#N)n3)c(=O)oc12 ?
BAP1 inh: inactive

Results for CCC1=CC(=CN(C)c2ccccc2)C(=O)S1 ?
BAP1 inh: inactive

What do the screens show for `CCOC(=O)Nc1ccc2c(c1)N(C(=O)CN(CC)CC)c1ccccc1C=C2`?
M1 antagonist: -5.9*; E coli WT exp: 1; tolC growth inh: -2; M1 agonist: 0.11; Hsp90 block: -5; BAP1 inh: inactive; M1 antag conf: 28*; mGluR4 antag: 232

Results for CCOC(=O)c1ccc(NC(=O)COc2cc(=O)n(CC)c3ccccc23)cc1 ?
E coli WT exp: -11

How did Cc1cc(Cn2ccnc2)c(C)cc1Cn1ccnc1 do in these assays?
M1 antagonist: -2*; E coli WT exp: 4; tolC growth inh: 13; M1 agonist: -0.41; Hsp90 block: 0; BAP1 inh: inactive; M1 antag conf: 559; mGluR4 antag: 266

What do the screens show for `Cc1ccc2c(c1)NC(=O)C(CC(=O)Nc1ccc(CN3CCC(C)CC3)cc1)O2` (stereo not given)?
M1 antagonist: -9.3*; E coli WT exp: -6; tolC growth inh: -11; M1 agonist: -0.07; Hsp90 block: -6; BAP1 inh: inactive; M1 antag conf: 14*; mGluR4 antag: 231

How did c1ccc(CCN2CN(CCCN3CCOCC3)c3nc4ccccc4n3C2)cc1 do in these assays?
M1 antagonist: -1.9*; E coli WT exp: 4; tolC growth inh: 4; M1 agonist: -0.23; Hsp90 block: 2; BAP1 inh: inactive; M1 antag conf: 442; mGluR4 antag: 187

Results for Cc1ccc2ccc(S(=O)(=O)n3nc(C)cc3C)cc2c1 ?
M1 antagonist: -2*; E coli WT exp: 6; tolC growth inh: 78*; M1 agonist: -1.3; Hsp90 block: -3; BAP1 inh: inactive; M1 antag conf: 443*; mGluR4 antag: 269

What do the screens show for `CCOC(=O)CSc1nnc(NCC(=O)OC(C)C)c(=O)[nH]1`?
M1 antagonist: -2.2*; E coli WT exp: 3; tolC growth inh: -21; M1 agonist: 1.2; Hsp90 block: -2; BAP1 inh: inactive; M1 antag conf: 622; mGluR4 antag: 211

Results for CCN1CCN(CC(=O)N2c3ccccc3CC2C)CC1 (stereo not given) ?
E coli WT exp: 7

How did COc1ccc(CN2C(=O)C3C(c4ccc(C)cc4)OC4(C(=O)c5ccccc5C4=O)C3C2=O)cc1 (stereo not given) do in these assays?
BAP1 inh: inactive

What do the screens show for `CCOC(=O)N1CCN(CC(O)COCC2=CCC3CC2C3(C)C)CC1` (stereo not given)?
M1 antagonist: -6.3*; E coli WT exp: 12; tolC growth inh: 7; M1 agonist: -1.8; Hsp90 block: 2; BAP1 inh: inactive; M1 antag conf: 456*; mGluR4 antag: 272

How did CCCC(=O)Nc1ccc2oc(-c3cccnc3)nc2c1 do in these assays?
M1 antagonist: -2.4*; E coli WT exp: 3; tolC growth inh: -12; M1 agonist: -0.17; Hsp90 block: -3; BAP1 inh: inactive; M1 antag conf: 582; mGluR4 antag: 229

Assay outcomes from PubChem BioAssay.
